Source: PubChem (several laboratories)
In the library only some 4.3% were active in any assay of this set; here they are far more common.
TAAR1 antagonist – human TAAR1 antagonism. 360,000 tested, 1.5% active. Q96RJ0. inhibition, % at 3 µM. AID 624466. CHO RD-HGA16 TAAR1, Fluo-8 calcium fluorescence, antagonist;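 active = inhibition above a per-plate cutoff, the mean inhibition of test compounds on that plate plus 3 SD, cut at about 49% in these data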;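 also: 0% = DMSO plus EC80 beta-PEA response and 100% = DMSO alone without agonist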
Target sequence (Q96RJ0 whole entry, looked up): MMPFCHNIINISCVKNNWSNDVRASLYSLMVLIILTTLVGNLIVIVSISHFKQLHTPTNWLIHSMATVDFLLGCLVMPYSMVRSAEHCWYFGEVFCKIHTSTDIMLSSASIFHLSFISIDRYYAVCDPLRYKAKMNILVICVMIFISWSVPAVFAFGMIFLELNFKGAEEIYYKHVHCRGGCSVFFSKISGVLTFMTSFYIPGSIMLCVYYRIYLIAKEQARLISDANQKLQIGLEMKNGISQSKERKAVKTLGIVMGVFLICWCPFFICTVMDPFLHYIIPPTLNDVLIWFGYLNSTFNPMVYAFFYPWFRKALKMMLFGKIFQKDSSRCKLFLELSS
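System: RD-HGA16 CHO cells with stable hTAAR1 and Gα16 | Probe or stimulus: EC80 β-phenethylamine stimulus | Dosing: 3 µM, single point | Times: Dye loading 75 min at 37 °C, then 30 min room temperature | Measured by: Fluo-8 calcium-sensitive fluorescence | Read-out basis: % inhibition of agonist calcium response | Replicates: n of 1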
MC4R barr agon – agonists of human melanocortin 4 receptor (MC4R) beta-arrestin; P32245; U2OS MC4R beta-arrestin complementation, luminescence; percent of melanotan II response, DMSO zero; activation, % at 8.9 µM; 360,000 tested, 0.98% active; AID 540308;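 active = activation above a per-plate cutoff, the mean activation of sample wells on that plate plus 3 SD, cut at about 8% in these data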
MC4R antagonist – human MC4R antagonism in cAMP assay | P32245 | inhibition, % at 6.5 µM | 360,000 tested, 0.48% active | MC4R-expressing cells, MTII-stimulated cAMP, LANCE TR-FRET | AID 540295;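 active = inhibition above its plate's cutoff, the mean of tested wells on that plate plus 3 SD, cut at about 29% in these data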;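 also: 0% = Melanotan II alone and 100% = Melanotan II plus saturating MCL0020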
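Material: U2OS-MC4R stable cell line | Reagent: Melanotan II challenge after compound preincubation | Doses: One concentration, 6.5 µM nominal | Incubation: 30-min compound preincubation, 1-h Melanotan II challenge, 1-h detection, room temperature | Signal: TR-FRET cAMP assay | Replicates: One well per compound, no replicates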
HTR2A ag – agonists of mouse serotonin 5-HT2A receptor (HTR2A). P35363. CHO-K1 mHTR2A beta-arrestin complementation, luminescence; percent of 30 µM serotonin response. activation, % at 7.6 µM. 360,000 tested, 0.66% active. AID 624169;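 active = activation above a run cutoff, the mean activation of all tested compounds plus 3 SD, cut at about 14% in these data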;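 also: 0% = plate median of compound wells and 100% = 30 µM serotonin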
TAAR1 ag – agonists of human TAAR1; CHO RD-HGA16 TAAR1, Fluo-8 calcium fluorescence; vehicle wells 0%, saturating PEA agonist 100%; activation, % at 3 µM; Q96RJ0; 360,000 tested, 0.99% active;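 active = activation above the mean activation of all test compounds in the run plus 3 SD, cut at about 38% in these data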
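Test system: RD-HGA16 (CHO) cells co-expressing Gα16 and hTAAR1 / Benchmarks: DMSO vehicle as 0%, PEA at EC100 as 100% / Repeats: no replicates (n 1) / Measure: % activation from peak over basal fluorescence ratio, DMSO-to-PEA scaled / Timing: 17-24 h plating, Fluo-8 75 min 37 °C, 30 min RT / Technique: kinetic Fluo-8 calcium fluorescence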
Beta2AR agonist – agonists of human beta-2 adrenergic receptor inducing internalization; response, % (concentration not given with the values); 340,000 tested, 0.43% active; Am2.2-beta2AR cells, FAP receptor internalization, flow cytometry; P07550;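 active = response above a set limit, near 3 SD of response in nonfluorescent compounds, cut at about 42% in these data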
TAAR1 ag conf – confirmation of human TAAR1 agonists; shares compounds with TAAR1 ag; CHO RD-HGA16 TAAR1, Fluo-8 calcium fluorescence; scaled: DMSO 0%, maximal phenethylamine 100%; activation, % at 3 µM; 2,400 tested, 82% active; AID 651783;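 active = activation above a cutoff set at the run's mean compound activation plus 3 SD, cut at about 39% in these data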
Ga16 nonsel ag – counter-screen for TAAR1 agonists: nonselective agonists in parental cells; CHO-Ga16 parental, Fluo-8 calcium fluorescence; normalized to maximal ATP response, DMSO zero; activation, % at 3 µM; shares compounds with TAAR1 ag; 2,400 tested, 50% active;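 active = activation above the run cutoff, the mean activation over all tested wells plus 3 SD, cut at about 12% in these data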;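 also: 0% = DMSO wells and 100% = maximal ATP response on the peak over basal ratio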
TAAR1 desensitize – counter-screen for human TAAR1 agonists: agonists that desensitize TAAR1 | shares compounds with TAAR1 ag | CHO RD-HGA16 hTAAR1, Fluo-8 calcium, beta-PEA response inhibition | inhibition, % at 3 µM | 2,400 tested, 46% active | AID 651951;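 active = inhibition above the run cutoff, the mean inhibition of all test compounds plus 3 SD, cut at about 49% in these data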;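 also: beta-PEA stimulus applied at its EC80; loss of beta-PEA calcium signal after compound pretreatment read as receptor desensitization; 0% = DMSO with beta-PEA at EC80 and 100% = DMSO alone without agonist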
Ga16 antag count – nonselective Ga16 antagonism, counter-screen | shares compounds with TAAR1 ag | inhibition, % at 3 µM | CHO-Ga16 ATP-induced calcium, Fluo-8 fluorescence | 2,400 tested, 39% active;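 active = inhibition above the plate's mean compound inhibition plus 3 SD, computed per plate, cut at about 22% in these data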;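 also: 0% = EC80 ATP with DMSO and 100% = DMSO wells without ATP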
Starred values were filed as active, the others as inactive; . = not tested or not shown.

SMILES	TAAR1 antagonist	MC4R barr agon	MC4R antagonist	HTR2A ag	TAAR1 ag	Beta2AR agonist	others
CN1/C(=C\C=C2C(=O)NC(=O)NC2=O)C(C)(C)c2ccccc21	34	-3	-19	12	86*	1	TAAR1 ag conf=21;Ga16 nonsel ag=27*;TAAR1 desensitize=22;Ga16 antag count=25*
O=P1(Oc2ccccc2)OCCCS1 (stereo unspecified)	-18	1	3	-1	4	-1
CC12CC[C@H]3[C@@H](CCC4(O)C[C@H](O)CCC34/C=N/NC(=O)Cc3ccccc3)C1(O)CCC2C1=CC(=O)OC1 (stereo partly specified)	1	1	-4	7	0	3
CS(=O)(=O)c1ccc(C2=C(CNC(=O)c3cccnc3)[C@H]3CC[C@@H](C2)N3Cc2ccccc2)cc1	-3	-1	0	2	0	.
C=CCn1c(O)c(C(CC)=NCCC2=CCCCC2)c(=O)[nH]c1=O	0	0	13	-1	33	4
